ChEMBL document CHEMBL2321669, “Discovery, biological evaluation, and structure-activity and -selectivity relationships of 6'-substituted (E)-2-(benzofuran-3(2H)-ylidene)-N-methylacetamides, a novel class of potent and selective monoamine oxidase inhibitors” (J Med Chem, 2013)

What was measured:
[1] = molecular target: T1, Amine oxidase [flavin-containing] B (Rattus norvegicus, UniProt P19643); experiment: Inhibition of MAO-B in Sprague-Dawley rat brain mitochondrial suspension using kynuramine as substrate incubated for 5 mins prior to substrate addition measured for 5 mins by spectrophotometry
T1 sequence (P19643 whole entry): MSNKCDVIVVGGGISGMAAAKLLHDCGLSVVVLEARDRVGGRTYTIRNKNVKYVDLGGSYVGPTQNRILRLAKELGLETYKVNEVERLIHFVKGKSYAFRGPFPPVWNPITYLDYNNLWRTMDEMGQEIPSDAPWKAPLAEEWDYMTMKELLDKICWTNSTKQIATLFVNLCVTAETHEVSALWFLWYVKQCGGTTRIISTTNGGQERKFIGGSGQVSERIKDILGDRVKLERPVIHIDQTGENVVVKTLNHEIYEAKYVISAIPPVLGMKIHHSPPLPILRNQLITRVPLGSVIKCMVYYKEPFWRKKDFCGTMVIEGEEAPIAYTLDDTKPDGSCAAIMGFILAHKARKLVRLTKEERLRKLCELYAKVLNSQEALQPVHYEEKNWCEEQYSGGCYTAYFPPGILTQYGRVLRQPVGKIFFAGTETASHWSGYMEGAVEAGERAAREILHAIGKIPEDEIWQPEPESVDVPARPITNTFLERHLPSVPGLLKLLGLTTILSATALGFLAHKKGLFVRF
How it was run: (§1)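 Crude brain mitochondria from male Sprague-Dawley rats (200–250 g), used at 1 mg/mL. Isoforms separated with clorgyline or (−)-L-deprenyl, both irreversible at 250 nM. 5 min preincubation with compound, final DMSO 5% (v/v). Kynuramine then added at 60 μM (KM), and 4-hydroxyquinoline formation was followed at 314 nm for 5 min. IC50 by nonlinear regression of inhibition vs −log concentration, or % inhibition at 10 or 20 μM. Mean of 2–3 independent experiments.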

[2] = molecular target: T2, Amine oxidase [flavin-containing] A (Rattus norvegicus, UniProt P21396); experiment: Inhibition of MAO-A in Sprague-Dawley rat brain mitochondrial suspension using kynuramine as substrate incubated for 5 mins prior to substrate addition measured for 5 mins by spectrophotometry
T2 sequence (P21396 whole entry): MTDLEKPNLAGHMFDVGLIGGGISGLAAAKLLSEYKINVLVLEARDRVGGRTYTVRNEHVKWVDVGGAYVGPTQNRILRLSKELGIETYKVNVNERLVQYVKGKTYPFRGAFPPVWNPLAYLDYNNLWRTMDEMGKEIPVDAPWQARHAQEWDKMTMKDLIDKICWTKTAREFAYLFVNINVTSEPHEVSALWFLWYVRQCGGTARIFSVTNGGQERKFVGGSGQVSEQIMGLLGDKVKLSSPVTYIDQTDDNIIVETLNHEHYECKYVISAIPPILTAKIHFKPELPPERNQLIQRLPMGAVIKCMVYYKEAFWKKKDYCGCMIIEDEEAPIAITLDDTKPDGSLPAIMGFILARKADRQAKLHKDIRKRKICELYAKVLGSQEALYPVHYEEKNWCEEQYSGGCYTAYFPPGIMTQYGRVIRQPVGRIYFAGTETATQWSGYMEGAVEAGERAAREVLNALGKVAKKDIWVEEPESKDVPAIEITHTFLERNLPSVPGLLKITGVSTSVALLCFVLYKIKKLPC

[3] = molecular target: T1, Amine oxidase [flavin-containing] B; experiment: Inhibition of MAO-B in Sprague-Dawley rat brain mitochondrial suspension using kynuramine as substrate at 10 uM incubated for 5 mins prior to substrate addition measured for 5 mins by spectrophotometry; how it was run: as §1
[4] = molecular target: T2, Amine oxidase [flavin-containing] A; experiment: Ratio of moclobemide IC50 to compound IC50 for Sprague-Dawley rat brain MAO-A
[5] = molecular target: T2, Amine oxidase [flavin-containing] A; experiment: Inhibition of MAO-A in Sprague-Dawley rat brain mitochondrial suspension using kynuramine as substrate at 10 uM incubated for 5 mins prior to substrate addition measured for 5 mins by spectrophotometry
How it was run: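 Male Sprague-Dawley rat brain (200–250 g) crude mitochondrial fraction, 1 mg/mL, stored at −40 °C in isotonic phosphate/KCl buffer pH 7.4. Selective irreversible inhibitors clorgyline and (−)-L-deprenyl (250 nM each) used to separate isoform activities. Test compound preincubated 5 min, final DMSO 5% (v/v). Kynuramine 90 μM (KM) added, 4-hydroxyquinoline formation read at 314 nm for 5 min. […] Mean of 2–3 independent experiments.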

[6] = molecular target: T1, Amine oxidase [flavin-containing] B; experiment: Inhibition of MAO-B in Sprague-Dawley rat brain mitochondrial suspension using kynuramine as substrate at 20 uM incubated for 5 mins prior to substrate addition measured for 5 mins by spectrophotometry; how it was run: as §1

Compound	IC50 [2] [nM]	inhibition at 10 µM [3] [%]	other results
CNCc1cc(=O)oc2cc(OS(=O)(=O)c3cccc(Cl)c3)ccc12	5300		IC50 [1]: 1700 nM
CNC(=O)/C=C1/COc2c1ccc(OS(=O)(=O)c1ccc(OC)cc1)c2C	7	0	Ratio IC50 [4]: 1000
CNC(=O)/C=C1/COc2cc(OS(=O)(=O)CCC(F)(F)F)ccc21	9.1	17	
CNC(=O)/C=C1/COc2c1ccc(OS(=O)(=O)CCC(F)(F)F)c2C	11	5	
CNC(=O)Cc1coc2cc(OS(=O)(=O)c3cccc(Cl)c3)ccc12	409	4	
CCNC(=O)Cc1coc2cc(OS(=O)(=O)c3cccc(Cl)c3)ccc12		0	inhibition at 10 µM [5]: 31%
O=C1COc2cc(OS(=O)(=O)c3cccc(Cl)c3)ccc21		0	inhibition at 10 µM [5]: 17%
CNC(=O)/C=C1/COc2cc(OCc3cccc(Cl)c3)ccc21	427		IC50 [1]: 36 nM
CNC(=O)Cc1coc2cc(OCc3cccc(Cl)c3)ccc12	3100		IC50 [1]: 284 nM
CNC(=O)Cc1cc(=O)oc2cc(OS(=O)(=O)c3cccc(Cl)c3)ccc12	111		IC50 [1]: 8300 nM
CNC(=O)c1cc(=O)oc2cc(OS(=O)(=O)c3cccc(Cl)c3)ccc12		9	inhibition at 10 µM [5]: 8%
NCc1cc(=O)oc2cc(OS(=O)(=O)c3cccc(Cl)c3)ccc12	997		IC50 [1]: 3300 nM
CNC(=O)/C=C1/COc2cc(OS(=O)(=O)c3ccc(S(C)(=O)=O)cc3)ccc21	19	0	
CNC(=O)/C=C1/COc2cc(OS(=O)(=O)c3ccc(Cl)s3)ccc21	16	6	
CNC(=O)/C=C1/COc2c1ccc(OS(=O)(=O)c1ccccc1)c2C	9.8	5	
CNC(=O)/C=C1/COc2c1ccc(OS(=O)(=O)c1cccc(Cl)c1)c2C	24	2	
CNC(=O)/C=C1/COc2c1ccc(OS(=O)(=O)c1ccc(C#N)cc1)c2C	15	6	
O=C(NCCN1CCOCC1)c1ccc(Cl)cc1 [MOCLOBEMIDE]		0	

More lines, main results first:

IC50 [2] [nM]	inhibition at 10 µM [3] [%]	Compound	other results
29	0	CNC(=O)/C=C1/COc2cc(OS(=O)(=O)c3ccc(C(C)=O)cc3)ccc21	
11	0	CNC(=O)/C=C1/COc2cc(OS(=O)(=O)c3ccc(OC)cc3)ccc21	
4200	0	CCNC(=O)/C=C1/COc2cc(OS(=O)(=O)c3cccc(Cl)c3)ccc21	
	1	CC(C)NC(=O)/C=C1/COc2cc(OS(=O)(=O)c3cccc(Cl)c3)ccc21	inhibition at 10 µM [5]: 14%
34	0	CNC(=O)/C=C1/COc2cc(OS(=O)(=O)c3ccccc3)ccc21	
41	0	CNC(=O)/C=C1/COc2cc(OS(=O)(=O)c3cccc(Cl)c3)ccc21	
41		CNC(=O)/C=C1/COc2cc(OS(=O)(=O)c3cccc(F)c3)ccc21	inhibition at 20 µM [6]: 6%
19	0	CNC(=O)/C=C1/COc2cc(OS(=O)(=O)c3cccc(C#N)c3)ccc21	
12	6	CNC(=O)/C=C1/COc2cc(OS(=O)(=O)c3ccc(Cl)cc3)ccc21	
45		CNC(=O)/C=C1/COc2cc(OS(=O)(=O)c3ccc(C#N)cc3)ccc21	inhibition at 20 µM [6]: 10%
37	13	CNC(=O)/C=C1/COc2cc(OS(=O)(=O)c3ccc([N+](=O)[O-])cc3)ccc21	
